Rows were chosen to be rich in hits. Some 3.7% of all compounds tested hit in one or more screens of this group.
Kir21 inh – inhibitors of mouse Kir2.1 inward-rectifier potassium channel; P35561; HEK293-Kir2.1, FluxOR thallium flux fluorescence; stronger effect = lower value; B-score at 10 µM; hit rate 0.85% among 310,000;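 active = fluorescence ratio B-score at or below minus 3 SD of library scores, with starting-brightness B-score within 2 SD, cut at about -4.2 in these data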;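 also: channel flux triggered by added potassium and thallium sulfate stimulus; B-score of peak minus minimum fluorescence over baseline after thallium stimulus; more negative B-score means stronger Kir2.1 block with less thallium influx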
KCNQ1 block – blocks the human KCNQ1 potassium channel | AID 2642 | B-score at 10 µM | hit rate 1.3% among 310,000 | P51787 | CHO-K1 KCNQ1, FluxOR thallium flux fluorescence; stronger effect = higher value;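 active = compounds whose thallium flux B-score, printed positive for inhibition, exceeds three library SD while starting fluorescence stays within three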;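 also: channel opened by potassium depolarization with thallium stimulus after 20 min compound exposure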
KCNK9 inh – human KCNK9 channel inhibition; Q9NPC2; HEK293 KCNK9, FluxOR thallium flux fluorescence; stronger effect = lower value; B-score at 10 µM; hit rate 1.2% among 310,000; AID 488922;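 active = ratio B-score over 3 SD below the library mean, with starting fluorescence within 5 SD of its mean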;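 also: negative B-score means less thallium flux so channel inhibition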
hERG protect – shields human hERG channel from block by proarrhythmic agents; Q12809; hit rate 0.51% among 310,000; CHO-hERG, FluxOR thallium flux, dofetilide IC70 present; AID 1511; activation (rescue from dofetilide block), less the hit threshold, % at 10 µM;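 active = activation above the mean of controls blocked by dofetilide plus 5 SD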;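 also: thallium influx through hERG after potassium depolarization seen as dye fluorescence rise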
KCNQ1 pot – human KCNQ1 channel potentiation or activation; P51787; CHO-K1 KCNQ1, thallium flux FluxOR fluorescence; stronger effect = higher value; B-score at 10 µM; hit rate 0.35% among 310,000; AID 2648;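 active = fluorescence ratio B-score, a plate-corrected score, at least three library SD, with initial intensity B-score within 5 SD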
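Material: CHO-K1 cells stably expressing KCNQ1. Medium: assay buffer for compound exposure, DMSO matched across wells. Reagent: K+/Tl+ depolarizing stimulus. Compound dosing: single-concentration screen. Times: 37 °C overnight plating, 90-min dark dye load, 20-min compound pretreatment. Technique: FluxOR Tl+ flux fluorescence.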
KCNK3 block – human KCNK3 channel inhibition, primary screen. CHO-KCNK3 thallium flux, FluxOR fluorescence; stronger effect = lower value. O14649. AID 602410. B-score at 10 µM. hit rate 0.84% among 340,000;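 active = B-score under library mean minus 4 SD, starting fluorescence ratio at most library mean plus 5 SD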;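 also: more negative B-score means stronger inhibition of thallium flux through KCNK3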
KCNQ1 block val – human KCNQ1 channel inhibition, validation assay | shares compounds with KCNQ1 block | KCNQ1 cell line, FluxOR thallium flux fluorescence | inhibition, % at 10 µM | hit rate 93% among 1,600;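 active = primary screen active, with duplicate mean exceeding buffer control mean plus 3 SD of buffer wells, cut at about 28% in these data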;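 also: 0% = buffer control ratio and 100% = XE991 inhibitor control ratio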
CHO KCNQ1 ctr – KCNQ1 inhibitor counter-screen hit in parental CHO cells | shares compounds with KCNQ1 block | parental CHO-K1, FluxOR thallium flux fluorescence ratio; stronger effect = lower value; zero means no signal rise above baseline | fluorescence ratio (Tl flux) at 10 µM | hit rate 21% among 1,600 | AID 588366;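 active = mean of duplicate thallium-flux fluorescence ratios in parental host cells more than 5 SD below the buffer control mean, cut at about 0.38 in these data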;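 also: ratio is peak minus minimum fluorescence divided by baseline fluorescence; actives read low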
KCNQ1 APC inh – blocks human KCNQ1 current in automated patch clamp | shares compounds with KCNQ1 block | hit rate 20% among 490 | KCNQ1-CHO cells | calls only at 10 µM | AID 624120;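 active = KCNQ1 current drop exceeding 3 SD of negative control wells, seen in both duplicate runs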;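 also: steady state current during a 2 s step from -80 to +40 mV; negative values mean current inhibition and positive values mean potentiation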
KCNQ2 inh – rat KCNQ2 inhibition in KCNQ1 inhibitor specificity screen. shares compounds with KCNQ1 block. KCNQ2 cells, FluxOR thallium flux fluorescence. inhibition, % at 10 µM. hit rate 71% among 1,600;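 active = mean percent inhibition of the KCNQ2 thallium signal more than 5 SD above the buffer-only control wells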;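 also: KCNQ2 expressed in CHO cells; 0% = buffer control wells and 100% = XE-991 inhibitor control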
KCNQ1 KCNE1 spec – selectivity of KCNQ1 inhibitors: inhibition of human KCNQ1/KCNE1 channel. shares compounds with KCNQ1 block. AID 652147. hit rate 77% among 1,600. inhibition, % at 10 µM. KCNQ1/KCNE1 cells, FluxOR thallium flux fluorescence;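 active = mean percent inhibition of duplicate wells above the buffer-only control mean plus 3 SD of those controls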;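 also: 0% = buffer only wells and 100% = XE-991 inhibitor control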
Target sequence (P51787 whole entry, looked up): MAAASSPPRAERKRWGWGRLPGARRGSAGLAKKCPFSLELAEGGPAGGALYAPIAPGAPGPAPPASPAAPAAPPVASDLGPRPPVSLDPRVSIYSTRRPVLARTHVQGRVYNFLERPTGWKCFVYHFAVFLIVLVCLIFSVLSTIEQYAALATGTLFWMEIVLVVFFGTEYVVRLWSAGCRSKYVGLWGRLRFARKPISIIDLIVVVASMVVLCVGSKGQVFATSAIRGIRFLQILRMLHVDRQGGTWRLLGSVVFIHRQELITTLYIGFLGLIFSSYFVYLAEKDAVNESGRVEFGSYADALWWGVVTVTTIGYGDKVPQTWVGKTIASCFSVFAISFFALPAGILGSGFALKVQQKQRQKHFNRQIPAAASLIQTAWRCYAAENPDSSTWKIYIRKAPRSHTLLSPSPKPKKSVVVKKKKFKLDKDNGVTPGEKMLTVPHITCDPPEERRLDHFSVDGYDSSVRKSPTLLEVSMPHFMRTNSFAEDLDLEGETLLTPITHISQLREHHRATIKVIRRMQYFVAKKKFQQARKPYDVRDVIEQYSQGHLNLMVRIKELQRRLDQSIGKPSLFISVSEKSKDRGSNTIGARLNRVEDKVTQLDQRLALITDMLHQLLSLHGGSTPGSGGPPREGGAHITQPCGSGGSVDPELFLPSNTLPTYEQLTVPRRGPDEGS
Active calls of the source: *; i = inactive; x = no result shown; + = active, no number.

SMILES	Kir21 inh	KCNQ1 block	KCNK9 inh	hERG protect	KCNQ1 pot	KCNK3 block	KCNQ1 block val	CHO KCNQ1 ctr	KCNQ2 inh	KCNQ1 KCNE1 spec	others
CCSc1nnc(-c2sc3nnc(-c4ccccc4)c(-c4ccccc4)c3c2N)o1	-0.63	14*	i	-27	i	i	+	0.14*	i	i
CC(C)(C)N=Cc1c(O)ccc2oc3c(c12)CCCC3	-4.3	9*	-7.9*	-16	i	i	0	0.46	60%*	i
CCOc1ccc(NC(=O)Nc2ccc3nsnc3c2)cc1	-0.08	12*	i	-11	i	i	27*	0.55	i	i
N#CCCN(C(=O)COC(=O)CCNS(=O)(=O)c1ccccc1)c1ccccc1	x	x	x	x	x	i	x	x	x	x
C=CCNC(=S)Nc1ccc(OC(F)F)c(Cl)c1	-0.18	9*	i	-13	i	i	0	0.53	61%*	i
CC(=O)c1cccc(NC(=O)c2cc(-c3ccncc3)nc3ccccc23)c1	x	x	x	x	x	i	x	x	x	x
COc1ccc(-c2nc(N3CCCCCC3)sc2C(=O)c2ccccc2)cc1	-1.1	7*	i	-16	i	i	56*	0.43	105%*	86%*
COc1ccc(C(=O)C2CCCN(Cc3cc(Cl)ccc3O)C2)c(OC)c1 (centres undefined)	1.5	6*	i	-13	i	i	62*	0.41	122%*	86%*
Cc1ccc(NC(=O)CNC(=O)Cc2cccc3ccccc23)c(O)c1	1.7	i	i	-14	i	i	x	x	x	x
O=C(NCc1ccc2c(c1)OCO2)c1c(-c2ccccc2)sc2ccccc12	x	x	x	x	x	i	x	x	x	x
Cc1cc(C)c(-c2cc(NC(=O)COC(=O)c3ccc(NC(=O)CC#N)cc3)n(-c3ccccc3)n2)cc1C	-0.62	6*	i	-9	i	i	156*	0.47	64%*	137%*	KCNQ1 APC inh=i
NCC12CC3CC(C1)CC(c1ccc(Br)cc1)(C3)C2	-9.5*	6*	i	-17	i	i	66*	0.43	i	124%*
COCCN1CCN(c2cc(-c3ccccc3)nc3cc(-c4cccc(F)c4)nn23)CC1	-0.56	6*	i	-12	i	i	118*	0.34*	133%*	156%*
CC(C)(C)OC(=O)N1CCCC(C(=O)CC#N)C1 (centres undefined)	-0.36	9*	i	-11	i	i	96*	0.49	109%*	188%*	KCNQ1 APC inh=i
Cn1ncc2c(Nc3ccc([N+](=O)[O-])cc3)nc(Cl)nc21	-0.02	i	i	-6	i	i	x	x	x	x
Cc1ccccc1-n1ncc2c1CC(C)(C)CC2NC(=O)C1=CC(=O)CC(C)(C)O1 (centres undefined)	0.84	i	i	-9	i	i	x	x	x	x
OCC1(Cc2cccc(Cl)c2)CCCN(Cc2ccc(F)c(F)c2)C1 (centres undefined)	-0.82	i	i	-13	i	i	x	x	x	x
Cc1sc2nc(SCc3ccccc3)n(Cc3ccco3)c(=O)c2c1C	-0.65	i	i	-7	i	i	x	x	x	x
COc1cccc(C(C(=O)NC2CCCC2)N(C(=O)c2ccco2)c2ccc(NC(C)=O)cc2)c1OC (centres undefined)	0	i	i	-11	i	i	x	x	x	x
COc1cc(OC)cc(-c2oc(=O)c3cc(OC)c(OC)cc3c2C(F)(F)F)c1	x	x	x	x	x	i	x	x	x	x
CCCCc1nc2cc(Cl)ccc2o1	0.92	i	i	2	i	i	x	x	x	x
CCOC(=O)c1sc2nc(CC(=O)OC)nc(NCc3ccco3)c2c1C	-1.3	i	i	-9	i	i	x	x	x	x
Cc1sc(NC(=O)c2sc3nc4c(C)cccc4cc3c2N)c(C#N)c1C	0.05	9*	i	-10	i	i	54*	0.44	i	87%*
CCOc1ccccc1NC(=O)CSc1nc(=O)n(CCCN2CCOCC2)c2c1CCCC2	0.26	i	i	-11	i	i	x	x	x	x
CCc1ccccc1N1CCN(S(=O)(=O)c2ccc(F)c(C)c2)CC1	0.82	7*	i	-14	i	i	91*	0.44	80%*	91%*	KCNQ1 APC inh=i
SMILES	Kir21 inh	KCNQ1 block	KCNK9 inh	hERG protect	KCNQ1 pot	KCNK3 block	KCNQ1 block val	CHO KCNQ1 ctr	KCNQ2 inh	KCNQ1 KCNE1 spec	others
Nc1ccccc1-c1nnc(-c2ccccc2N)n1N	0.21	i	i	-10	i	i	x	x	x	x
Nc1ccccc1C(=O)NCCCN1CCN(c2cccc(Cl)c2)CC1	0	i	i	-9	i	i	x	x	x	x
CC1CC2CCCC(O)=C2C(=O)O1 (centres undefined)	x	x	x	x	x	i	x	x	x	x
COc1cccc(-c2csc(N3CCN(C(=O)NC45CC6CC(CC(C6)C4)C5)CC3)n2)c1	0	8*	i	-11	i	i	102*	0.43	106%*	136%*
COc1ccc(S(=O)(=O)N/N=C(/C)c2ccncc2)c(OC)c1	0.04	i	i	-7	i	i	x	x	x	x
Cc1cc(NC(=O)c2cc(S(=O)(=O)N3CCCCC3)ccc2C)n(-c2ccccn2)n1	x	x	x	x	x	i	x	x	x	x
O=C(N/C=C/c1ccccc1)Nc1ccc(Cl)cc1	-0.19	7*	i	-5	i	i	62*	0.48	64%*	i
COc1cccc(COC(=O)C2CCN(S(=O)(=O)c3ccc(C)cc3)CC2)c1OC	1.6	i	i	-9	i	i	x	x	x	x
CCOC(=O)N(C)c1ccc(C(O)(C(F)(F)F)C(F)(F)F)cc1	0.42	8*	i	-12	i	i	74*	0.44	79%*	80%*
CC1(C)OC(c2ccccc2)=C/C(=C/C=N/NC(=O)c2ccncc2)O1	-0.75	i	i	-31	i	i	x	x	x	x

High-throughput results: PubChem BioAssay, Johns Hopkins Ion Channel Center
